# The entries come from a sample that favours hits as a whole.
# T cruzi inh: T. cruzi replication inhibition; T. cruzi beta-gal in NIH3T3, luminescence, 90 h; inhibition, % (test concentration not listed); 1.4% of 300,000 active; AID 1885;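 active means mean inhibition across valid replicates above about 55%, limit read from the data; inconclusive means mean below that limit but half or more replicates reach it; inactive means mean below it, under half of replicates reach it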;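 further: signal also drops with host cell toxicity which is not excluded here; 0% = plate median of DMSO wells and 100% = zero luminescence signal; higher percent means less beta-gal luminescence so fewer parasites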
#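 System: NIH/3T3 fibroblasts plus reporter T. cruzi. Medium: DMEM plus 2% FBS. Probe or stimulus: 5000 reporter trypomastigotes per well. Compound: single 50 nL compound addition per well in DMSO. Incubation: co-culture of at least 90 h after 3 h attachment. Detection: GalScreen β-gal luminescence, detergent lysis, 60 min. Evaluation: parasite load inhibition, %.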
# Hsp70 act: switches on Hsp70 transcription; activation, % at 10 µM; 0.04% of 200,000 active; HeLa Hsp70 promoter luciferase reporter, luminescence; scaled: vehicle 0, proteasome-inhibitor control 100%;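 active means activation above the mean across all tested compounds plus 3 SD, cutoff set per campaign, cut at about 5.5% in these data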;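 further: 100% = MG132 at 30 µM as the positive control and 0% = DMSO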
# HSF1 inhib: HSF1 inhibition; AID 2098; 0.77% of 300,000 active; NIH3T3-HGL HSE-luciferase, MG132-induced, luminescence 8 h; hits give low values; activity change, negative = inhibition, % at 7.5 µM (by protocol);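 active means more than half of replicate wells show activity change below -50%, luminescence cut by over half; inconclusive means some wells, but at most half, below -50%; inactive means no replicate well below -50%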;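 further: luciferase reports HSF-1 transcriptional activity via heat shock element; 0% = median of DMSO wells and -100% = zero luminescence signal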
# L major viab: reduces viability of Leishmania major promastigotes. resazurin fluorescence viability. inhibition, % at 10 µM. 9% of 200,000 active; in the data active means inhibition above about 50%;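 further: promastigotes grown with compound for 44 hours at 28 °C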
# HSF1 activator: increases HSF-1 driven luciferase reporter signal | NIH3T3-HGL HSF-1 luciferase reporter, MG132, 8 h; 100% = twice DMSO control signal | activation, % at 9 µM | 1.7% of 300,000 active | AID 504408;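 active means mean replicate activation of at least 50% with a set share of replicates each reaching 50%; inconclusive means only one of those two conditions met; inactive means mean below 50% and too few replicates reaching it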;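 further: 0% = median of the neutral control wells and 100% = twice that signal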
# Active calls of the source: *; ? = inconclusive; . = not tested or not shown.
SMILES,T cruzi inh,Hsp70 act,HSF1 inhib,L major viab,HSF1 activator
CC1CCN(C(=O)c2ccc3c(Cl)c4c(nc3c2)CCCC4)CC1,-48,0,194,16,302*
N#Cc1ccccc1NC(=O)C1CC(=O)N(c2ccc3c4c(cccc24)CC3)C1 (configuration not stated),-15,0,3,57*,4
COc1ccc(S(=O)(=O)N2CCC(N3CCN(c4ccccc4)CC3)CC2)cc1,-9,0,3,-2,-16
O=C(COC(=O)CC(c1ccccc1)c1ccccc1)NCc1ccc(Cl)cc1,-2,-1,2,69*,4
COc1ccc(-c2cc3c(=O)n(CC(=O)NCCCN4CCC(N5CCCCC5)CC4)nc(C)n3n2)cc1,56*,.,5,.,16
Cc1cccc(NC(=S)NC2CC3CCC(C2)N3Cc2ccco2)c1C (configuration not stated),-2,0,0,90*,-8
COc1ccc(NC(=O)CSc2nc3ccccc3n2-c2ccccc2)c([N+](=O)[O-])c1,27,0,5,70*,18
COc1ccc(Cl)cc1NC(=S)NCCC(c1ccccc1)c1ccccc1,56*,0,3,41,9
c1cncc(-c2nc(N3CCOCC3)c3ccccc3n2)c1,14,0,-12,10,-17
COc1ccc(CCNC(=O)C/C(C)=N/NC(=O)Cc2cccc3ccccc23)cc1OC,4,.,-5,.,-1
CCC(=O)Nc1nc2ccc(NC(C)=O)cc2s1,-7,0,11,2,12
O=C(Nc1ccc(Cl)c(S(=O)(=O)Nc2ccccc2Cl)c1)c1cccs1,7,0,0,77*,2
COc1cccc(CN2CCN(Cc3cc(OC)c(OC)c(OC)c3)CC2)c1OC,-1,.,-8,.,15
CC(=O)Nc1cccc(C(=O)/C=C/c2ccc(F)cc2)c1,-30,0,28,100*,31
CCC(=O)NC(=S)NNC(=O)c1ccc(NC(=O)c2ccccc2)cc1,-7,0,1,99*,-11
O=C(CSc1ncc(-c2ccccc2)n1-c1ccccc1)NCc1ccco1,22,0,5,3,-1
Cc1ccc(C)c2[nH]c(=O)c(CN(Cc3ccc4c(c3)OCO4)Cc3nnnn3Cc3ccco3)cc12,29,0,0,58*,-1
COc1ccc(NC(=O)Cn2nnc(-c3ccccc3NS(=O)(=O)c3ccccc3)n2)cc1,-27,0,0,44,6
Cc1ccc(S(=O)(=O)N/N=C/c2ccc(OCC(=O)NC(C)C)cc2)cc1,-12,0,-4,-8,-14
CCc1cccc(NC(=O)c2cnn(-c3ccccc3)c2C)c1,7,.,15,.,42
O=C(Nc1ccc([N+](=O)[O-])cc1Br)c1cccnc1,3,0,-6,54*,-6
Nc1nc(Sc2ccc([N+](=O)[O-])cc2[N+](=O)[O-])n[nH]1,15,.,3,.,16
COc1cc(CNCCSc2nnnn2C)cc(Br)c1OCc1ccc(F)cc1,41,0,16,95*,20
COc1ccc(-c2ccc(C(c3c(C)[nH][nH]c3=O)c3c(C)[nH][nH]c3=O)o2)c([N+](=O)[O-])c1,.,0,.,61*,.
O=C1CC(SC(=Nc2ccccc2)Nc2ccccc2)C(=O)N1c1ccc(Cl)cc1 (configuration not stated),13,0,8,-3,22
SMILES,T cruzi inh,Hsp70 act,HSF1 inhib,L major viab,HSF1 activator
COc1ccc(-c2noc(-c3ccc(Cl)cc3[N+](=O)[O-])n2)cc1OC,-6,0,25,-1,53*
O=C(CCNc1ccc(Cc2ccncc2)cc1)c1ccc([N+](=O)[O-])cc1,52,0,6,101*,18
Cc1cccc(-n2ccnc2SCC(=O)N2CCCc3ccccc32)c1C,7,0,7,60*,21
O=C(CN1CCC(O)(c2ccc3c(c2)OCO3)CC1)NC1CCCCC1,10,0,-7,3,-5
O=C(NC(=S)N(CCc1ccccc1)CCc1ccccc1)c1ccco1,39,0,97,95*,68*
COc1ccccc1CN1C[C@@H]2C[C@@H](c3ccc(C)cc3)N3CCC[C@@]23C1=O,11,0,0,-1,-5
CCCc1ccc(OCc2nc(-c3ccc(NC(=O)c4cccs4)cc3)no2)cc1,17,0,43,7,58*
CCN(CC(=O)Nc1c(F)cccc1F)C(=O)C1CC1C (configuration not stated),-5,.,-3,.,4
COC(=NC(C)C)NC(C)C,-4,.,4,.,-1
CCn1c(=O)c2cc(C(=O)NCCN(C)C)sc2c2ccccc21,22,.,1,.,-6
FC(F)(F)c1cccc(NC(=S)N(CCCN2CCCC2)Cc2cccn2Cc2ccc(Cl)cc2)c1,71*,0,-5,100*,10
Cc1ccccc1NC(=S)N1CCCC1,-14,0,-2,-3,-6
CC(=O)Nc1ccc(NC(=O)c2ccccc2Sc2ccc([N+](=O)[O-])cc2Cl)cc1,36,0,33,94*,76*
O=C(CCCN1C(=O)c2ccccc2C1=O)Nc1ccccc1,0,.,2,.,-6
N=c1c2ccccc2nnn1-c1ccc(C(F)(F)F)cc1,-3,0,6,3,6
COc1ccc(C(=O)NCC(O)COc2ccc(C(C)(C)C)cc2)cc1[N+](=O)[O-] (configuration not stated),-3,-1,1,35,-9
CCOC(=O)C1(Cc2cccc(OC)c2)CCN(Cc2ccc(C)s2)CC1,17,0,5,23,9
c1ccc(CCN2CCN(c3ncnc4c3cnn4-c3ccccc3)CC2)cc1,64*,0,9,42,24
CCN(CC)S(=O)(=O)c1cc(NC(=O)Cn2cnc3ccccc3c2=O)ccc1C,7,0,-9,19,7
COc1ccccc1NC(=O)Nc1nc(CC(=O)N2CCN(c3ccccc3)CC2)cs1,7,.,34,.,62*
COC(=O)c1ccc2nc(Nc3nc4ccc(F)cc4s3)sc2c1,-18,-1,-89*,-4,-91
O=C(NCCCCc1ccccc1)c1ccc(F)cc1,-17,.,-2,.,-2
Cc1ccccc1NC(=S)N(Cc1ccccc1)Cc1cccs1,4,0,20,-2,29
